One may read the half-life as the time needed for the level to fall by half in the phase considered.

Data set [1] is described as follows: Activation of the compound assessed as half life at 10 Equiv of Et3P by HPLC and TLC method. Type of data set: physicochemical. Put shortly: (§1)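 Mitomycin at 0.03 mM final in buffered methanolic solution (0.1 M Tris-HCl, effective 'pH' 7.4), 25 °C, with added nucleophile (final 0.06–1.5 mM). Followed by UV–vis (200–600 nm) at ~373 nm, with mitosene products at ~313 nm, for more than two half-lives. Runs in duplicate and averaged. End-point 'pH' checked, mixtures analysed by HPLC and TLC against authentic samples.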

Data set [2] can be described thus: Activation of the compound assessed as half life at 20 Equiv of Et3P by HPLC and TLC method. The format is physicochemical. Put shortly:
as §1

For data set [3], the system named is Nucleic Acid. Briefly: Binding affinity to Escherichia coli pBR322 assessed as DNA interstand cross link at 0.1 mM after 2 hrs by agarose gel electrophoresis in presence of 5 equiv of Et3P. The format is nucleic-acid assay. Put shortly: (§2)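 EcoRI-linearized pBR322 plasmid DNA, deaerated with N2 for 15 min. Mitomycin (0.1–0.2 mM final, from 5 mM DMSO stock) and nucleophile (Et3P, L-DTT or GSH, 5 equiv, 0.5 mM final) added, then incubated 2 h at room temperature. Concentration scan with Et3P over […]. DNA extracted with phenol/chloroform and ethanol-precipitated, run on denaturing 1.2% alkaline agarose gel (40 mM NaOH, 1 mM EDTA), neutralised, stained, bands quantified.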

Data set [4] relates to Nucleic Acid. Nature of the data set: Binding affinity to Escherichia coli pBR322 assessed as DNA interstand cross link at 0.1 mM after 2 hrs by agarose gel electrophoresis in presence of 5 equiv of L-ditiothreitol. Type of data set: nucleic-acid assay. Put shortly:
as §2

Data set [5] is described as follows: Activation of the compound assessed as half life at 40 Equiv of Et3P by HPLC and TLC method. The format is physicochemical. Put shortly:
as §1

The test system of data set [6] is Nucleic Acid. Nature of the data set: Binding affinity to Escherichia coli pBR322 assessed as DNA interstand cross link at 0.5 mM after 6 mins by agarose gel electrophoresis in presence of 20 equiv of Et3P. Type of data set: nucleic-acid assay.
In data set [7] the test system is Nucleic Acid. Briefly: Binding affinity to Escherichia coli pBR322 assessed as DNA interstand cross link at 0.2 mM after 2 hrs by agarose gel electrophoresis in presence of 5 equiv glutathione. Type of data set: nucleic-acid assay. Put shortly: (§3)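 EcoRI-linearized pBR322 plasmid DNA, N2-deaerated 15 min, mitomycin added from DMSO stock (final 0.1–0.2 mM) with nucleophile (GSH, Et3P or L-DTT, 5 equiv) from DMSO stock; incubated room temperature 2 h. DNA phenol/CHCl3-extracted, EtOH-precipitated, resuspended in 10 mM Tris/1 mM EDTA pH 8.0. Run on denaturing 1.2% alkaline agarose gel (40 mM NaOH, 1 mM EDTA), neutralized, stained, bands quantified.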

Data set [8] relates to Nucleic Acid. Briefly: Binding affinity to Escherichia coli pBR322 assessed as DNA interstand cross link at 0.2 mM after 2 hrs by agarose gel electrophoresis in presence of 5 equiv of L-ditiothreitol. Type of data set: nucleic-acid assay. Put shortly:
as §3

In data set [9] the test system is Nucleic Acid. Nature of the data set: Binding affinity to Escherichia coli pBR322 assessed as DNA interstand cross link at 0.2 mM after 2 hrs by agarose gel electrophoresis in presence of 5 equiv of Et3P. Type of data set: nucleic-acid assay. Put shortly: as §3
Data set [10] is described as follows: Activation of the compound assessed as half life at 5 Equiv of Et3P by HPLC and TLC method. Type of data set: physicochemical. Put shortly: as §1
Data set [11] can be described thus: Stability of the compound at 20 Equiv of glutathione measured after 3 days by HPLC and TLC method. The format is physicochemical. The settings on record: read-out: Stability. Put shortly: as §1
Data set [12] is described as follows: Stability of the compound measured after 5 days by HPLC and TLC method. The format is physicochemical. The settings on record: read-out: Stability. Put shortly:
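Mitomycin at 0.03 mM final in buffered methanolic solution (0.1 M Tris-HCl, effective 'pH' 7.4), 25 °C, […]. Followed by UV–vis (200–600 nm) at ~373 nm. Runs in duplicate and averaged. HPLC and TLC analysis at the end.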

Data set [13] can be described thus: Stability of the compound at 2 Equiv of Et3P measured after 5 days by HPLC and TLC method. Type of data set: physicochemical. As to conditions: read-out: Stability. Put shortly:
as §1

A short description of data set [14]: Stability of the compound at 20 Equiv L-ditiothreitol measured after 3 days by HPLC and TLC method. As to conditions: read-out: Stability. Type of data set: physicochemical. Put shortly: as §1
The nature of data set [15]: Activation of the compound assessed as half life at 50 Equiv of Et3P by HPLC and TLC method. Type of data set: physicochemical. Put shortly:
as §1

Data set [16] has as its system Nucleic Acid. Briefly: Binding affinity to Escherichia coli pBR322 assessed as DNA interstand cross link at 0.1 mM after 2 hrs by agarose gel electrophoresis in presence of 5 equiv glutathione. The format is nucleic-acid assay. Put shortly: as §2
A short description of data set [17]: Stability of the compound at 10 Equiv of L-ditiothreitol after 3 days by HPLC and TLC method. As to conditions: read-out: Stability. The format is physicochemical. Put shortly: as §1
For data set [18], the system named is Nucleic Acid. Nature of the data set: Binding affinity to Escherichia coli pBR322 assessed as DNA interstand cross link at 0.05 to 0.25 mM after 2 hrs by agarose gel electrophoresis in presence of 5 equiv of Et3P. Type of data set: nucleic-acid assay. Put shortly: as §2
The nature of data set [19]: Stability of the compound at 10 Equiv of Et3P after 3 days by HPLC and TLC method. Type of data set: physicochemical. As to conditions: read-out: Stability. Put shortly:
as §1

Data set [20] is described as follows: Stability of the compound at 20 Equiv of L-ditiothreitol after 5 days by HPLC and TLC method. The format is physicochemical. As to conditions: read-out: Stability. Put shortly: as §1
A short description of data set [21]: Stability of the compound at 10 Equiv of L-ditiothreitol after 5 days by HPLC and TLC method. The format is physicochemical. The settings on record: read-out: Stability. Put shortly:
as §1

The nature of data set [22]: Stability of the compound at 50 Equiv of Et3P after 3 days by HPLC and TLC method. The format is physicochemical. As to conditions: read-out: Stability. Put shortly:
as §1

A short description of data set [23]: Stability of the compound at 20 Equiv of Et3P after 3 days by HPLC and TLC method. As to conditions: read-out: Stability. Type of data set: physicochemical. Put shortly:
as §1

SMILES strings stand for the structures. Calls of active or inactive are those of the source.

Regarding `CO[C@@]12[C@H](COC(N)=O)C3=C(C(=O)C(C)=C(NC[C@H]4CC[C@@H](CNC5=C(C)C(=O)C6=C(C5=O)[C@@H](COC(N)=O)[C@@]5(OC)[C@H]7N[C@H]7CN65)SS4)C3=O)N1C[C@@H]1N[C@@H]12`, the half-life is 6.24 h in data set [1] and 3.12 h in [2]. Moreover, the Activity in data set [3] was 83%; in [4], 77%.

On to `CO[C@@]12[C@H](OC(N)=O)C3=C(C(=O)C(C)=C(NCC4CCCCC(CNC5=C(C)C(=O)C6=C(C5=O)[C@@H](OC(N)=O)[C@@]5(OC)[C@H]7N[C@H]7CN65)SSC(CNC5=C(C)C(=O)C6=C(C5=O)[C@@H](OC(N)=O)[C@@]5(OC)[C@H]7N[C@H]7CN65)CCCCC(CNC5=C(C)C(=O)C6=C(C5=O)[C@@H](OC(N)=O)[C@@]5(OC)[C@H]7N[C@H]7CN65)SS4)C3=O)N1C[C@@H]1N[C@@H]12` (stereo partly drawn), for which the half-life in data set [5] was 1.01 h; in data set [2], 1.99 h. In addition, in [6], the Activity stood at 35%.

For the compound `CO[C@@]12[C@H](COC(N)=O)C3=C(C(=O)C(C)=C(N)C3=O)N1C[C@@H]1N[C@@H]12`, the Activity turned out to be 2% in data set [7], 2% in data set [8] and 3% in data set [9].

Consider `CO[C@@]12[C@H](COC(N)=O)C3=C(C(=O)C(C)=C(NCC4CCCCC(CNC5=C(C)C(=O)C6=C(C5=O)[C@@H](COC(N)=O)[C@@]5(OC)[C@H]7N[C@H]7CN65)SS4)C3=O)N1C[C@@H]1N[C@@H]12` (mixture of isomers), for which the half-life in data set [10] is 5.52 h; in data set [1], 1.92 h; in [15], 0.48 h; in data set [2], 1.2 h. The remaining at 72 h in data set [11], in data set [14] and in [17] was less than 10% in each case. The remaining at 120 h in [12] and in data set [13] was less than 10% in each case. Further, the Activity in data set [16] was 21%; in [3], 94%; in [4] it was 95%. For the same compound, the outcome in data set [18] was Active.

`CO[C@@]12[C@H](COC(N)=O)C3=C(C(=O)C(C)=C(NCC(O)CCCCC(O)CNC4=C(C)C(=O)C5=C(C4=O)[C@@H](COC(N)=O)[C@@]4(OC)[C@H]6N[C@H]6CN54)C3=O)N1C[C@@H]1N[C@@H]12` (mixture of isomers): the remaining at 72 h in [19], in [11], in data set [22] and in data set [23] was less than 10% in each case. The remaining at 120 h in data set [20], in data set [12] and in data set [21] was less than 10% each time. The results for the Activity in data set [16], in data set [3] and in data set [4] were 7%, 4% and 6%, respectively.

The values are drawn from ChEMBL document CHEMBL1817652, “Synthesis and mechanistic studies of a mitomycin dimer containing an eight-membered cyclic disulfide” (Bioorg Med Chem, 2011).
